The list is not random: actives were taken first. Their share in the collection is about 4.7%.
697 NFkB inh: inhibitors of the PMA/ionomycin-induced NF-kB reporter in 697 B cells; inhibition, % at 4 µM; 697 B-cell NF-kB luciferase reporter, 16 h; actives 0.33% (n = 330,000); in the data active = inhibition above about 35%
VIM-2 inhibitor: blocks Pseudomonas aeruginosa VIM-2 metallo-beta-lactamase | inhibition, % at 5.6 µM | purified VIM-2, nitrocefin hydrolysis, epi-absorbance fluorescence | actives 0.89% (n = 290,000);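 active = inhibition above the mean of all tested compounds plus 3 SD, cutoff set per screening run, cut at about 7.5% in these data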;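 note: red hydrolysis product quenches plate fluorescence so inhibitors raise well fluorescence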
IMP-1 inh: inhibitors of Pseudomonas aeruginosa IMP-1 metallo-beta-lactamase. inhibition, % at 5.6 µM. AID 1556. actives 0.45% (n = 290,000). purified IMP-1, nitrocefin hydrolysis, epi-absorbance fluorescence;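 active = inhibition above the mean plus 3 SD of all compounds in the same screening run, cut at about 4.5% in these data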
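System: purified recombinant IMP-1 beta-lactamase. Medium: Zinc- and detergent-supplemented HEPES buffer, pH 7.1. Compound: one 5.6 µM dose […]. Schedule: 15 min preincubation plus 25 min reaction at 25 °C. Technique: Epi-absorbance fluorescence, 480 nm excitation, 530 nm emission.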
aSyn UTR inh: MLPCN primary screen, SNCA 5' untranslated region. inhibition, % (tested at 7.5 µM). alpha-synuclein 5'UTR reporter, inhibitor activity. actives 0.82% (n = 300,000). AID 1813; in the data active = inhibition above about 60%; inconclusive = no clear call, values can overlap the other calls;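 note: H4 neuroglioblastoma cells stably carrying SNCA 5'UTR luciferase fusion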
Mdm2 MdmX PPI: disrupts the human Mdm2-MdmX interaction | O15151+Q00987 | SaOS-2 split-luciferase Mdm2/MdmX complementation, luminescence | inhibition, % at 8 µM | actives 3% (n = 330,000) | AID 485346;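 active = inhibition of at least 50% at 8 µM in the primary screen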
Target sequence (O15151 whole entry, looked up): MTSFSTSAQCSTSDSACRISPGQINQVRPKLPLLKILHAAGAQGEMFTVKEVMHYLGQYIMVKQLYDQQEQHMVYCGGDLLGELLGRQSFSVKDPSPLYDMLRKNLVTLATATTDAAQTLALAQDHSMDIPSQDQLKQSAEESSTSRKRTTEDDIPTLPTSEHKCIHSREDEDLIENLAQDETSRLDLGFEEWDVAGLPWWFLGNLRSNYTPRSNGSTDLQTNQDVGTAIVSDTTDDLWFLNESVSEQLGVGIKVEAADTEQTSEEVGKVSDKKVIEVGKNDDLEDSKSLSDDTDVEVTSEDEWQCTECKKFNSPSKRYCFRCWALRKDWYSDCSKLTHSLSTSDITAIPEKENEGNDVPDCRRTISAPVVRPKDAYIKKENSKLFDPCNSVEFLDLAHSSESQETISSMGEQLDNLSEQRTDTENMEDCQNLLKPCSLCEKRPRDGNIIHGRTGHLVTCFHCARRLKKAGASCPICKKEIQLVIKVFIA
Target sequence (Q00987 whole entry, looked up): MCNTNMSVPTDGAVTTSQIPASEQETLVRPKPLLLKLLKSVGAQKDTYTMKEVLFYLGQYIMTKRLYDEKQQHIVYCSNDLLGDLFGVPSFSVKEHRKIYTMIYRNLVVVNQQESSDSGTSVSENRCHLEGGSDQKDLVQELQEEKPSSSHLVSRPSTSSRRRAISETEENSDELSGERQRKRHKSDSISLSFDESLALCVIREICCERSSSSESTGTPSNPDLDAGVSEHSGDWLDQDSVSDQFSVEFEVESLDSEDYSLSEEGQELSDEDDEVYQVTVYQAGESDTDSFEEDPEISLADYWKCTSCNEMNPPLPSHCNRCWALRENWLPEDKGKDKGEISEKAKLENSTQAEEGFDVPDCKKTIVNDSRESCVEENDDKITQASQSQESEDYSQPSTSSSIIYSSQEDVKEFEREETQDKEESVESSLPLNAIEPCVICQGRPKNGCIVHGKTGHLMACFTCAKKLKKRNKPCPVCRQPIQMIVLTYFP
Jurkat NFkB inh: lowers PMA/ionomycin-induced NF-kB signal in Jurkat cells | PMA/ionomycin-induced NF-kB luciferase reporter, luminescence | inhibition, % at 4 µM | actives 0.53% (n = 330,000) | AID 435003; in the data active = inhibition above about 50%
Mdm2-MdmX conf: human Mdm2/MdmX binding inhibition, confirmed; shares compounds with Mdm2 MdmX PPI; luminescent assay; inhibition, % at 8 µM; actives 55% (n = 10,000); in the data active = inhibition above about 40%
Full FLuc ctr: counter-screen for Mdm2/MdmX inhibitors: full-length luciferase. shares compounds with Mdm2 MdmX PPI. SaOS-2 full-length luciferase counterscreen, luminescence. inhibition, % at 8 µM. actives 77% (n = 6,200);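 active = mean inhibition at 8 µM reaching about 37%, which flags the compound as non-specific, limit read from the data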;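 note: p53-null SaOS-2 cells with luciferase driven by a doxycycline-inducible promoter; compound on cells about two nights before reading with doxycycline added after day one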
Hits are given with their value; n = inactive; u = inconclusive; x = no result given.

SMILES | 697 NFkB inh | VIM-2 inhibitor | IMP-1 inh | aSyn UTR inh | Mdm2 MdmX PPI | Jurkat NFkB inh | Mdm2-MdmX conf | Full FLuc ctr
CCOC(=O)c1c[nH]c2c(C)ccc(Cl)c2c1=O | n | n | n | n | n | n | x | x
CCN(CC)c1ccc2cc(C(C)=O)c(=O)oc2c1 | n | n | n | n | n | n | x | x
Cc1c(C(=O)NCc2ccc3c(c2)OCO3)oc2ccc(Br)cc12 | n | n | n | n | 73 | n | n | x
COc1ccc(-c2nc(NC(=O)c3cc(C(C)(C)C)nn3C)sc2C)cc1 | n | n | n | n | 61 | n | n | x
CCN(CC)CCNC(=O)c1ccc(N2CCCCC2)c(NS(=O)(=O)c2ccc(C)cc2)c1 | n | n | n | n | n | n | x | x
CCNC(=S)Nc1cccc(S(=O)(=O)NC2=NCCC2)c1 | n | n | n | n | n | n | x | x
Cc1ccccc1OCCn1cc(/C=C(\C#N)C(=O)NCc2ccco2)c2ccccc21 | n | n | n | n | n | n | x | x
COc1cccc(-c2sc3ccc(OC)cc3c2-c2ccc(OCCN3CCCC3)cc2)c1 | n | x | x | x | 69 | x | n | n
C=CC(=O)Nc1cccc(Oc2cc(Cl)nc3[nH]ccc23)c1 | n | x | x | x | 80 | n | 72 | 42
CCCC(=O)Nc1ccc(C(=O)NNC(=S)NC(=O)c2cccs2)cc1 | n | n | n | n | n | n | x | x
COc1ccc(NC(=O)COC(=O)c2ccc(S(=O)(=O)N3CCCCCC3)cc2)c(OC)c1 | n | x | x | x | n | n | x | x
COc1ccc(NS(=O)(=O)c2cccc(C(=O)N3CCC3)c2)cc1 | n | x | x | n | n | n | x | x
CCc1nc2c(cnn2-c2ccc(Cl)cc2)c(=O)n1-c1ccc2c(c1)OCCO2 | n | n | n | n | 55.7 | n | n | x
CCOc1cc(/C=C2\COc3ccccc3C2=O)cc(Br)c1OCC(=O)N(C)C | n | n | n | n | 97 | n | 74 | 59
COc1ccc(NC(=O)CN(C)C(=O)c2cccc(S(=O)(=O)Nc3ccc(F)cc3)c2)cc1 | n | x | x | x | n | n | x | x
CC(C)(C)c1ccc(C(=O)Nc2nnc(SCC(=O)NCC3CCCO3)s2)cc1 (configuration not stated) | n | n | n | n | n | n | x | x
COc1ccc(C(=O)Nc2ccccc2-c2nnn(CC(=O)Nc3ccc4c(c3)OCCO4)n2)cc1 | n | n | n | n | n | n | x | x
Cc1ccc(-c2nc(SCC(=O)Nc3cc(C)on3)c3c(=O)n(C)c(=O)n(C)c3n2)cc1 | n | n | n | n | 77 | n | n | x
O=C(COc1ccc(Cl)cc1)Nc1ccccc1C(=O)NCc1ccco1 | n | n | n | n | 73 | n | n | x
CCOc1ccc(Nc2c3ccccc3nc3ccccc23)cc1 | n | 9.6 | n | n | 71 | n | 45 | 59
COc1ccc(-c2csc(NC(=O)c3ccc(S(=O)(=O)N4CCc5ccccc5C4)cc3)n2)cc1 | n | n | n | n | n | n | x | x
S=c1nccc(-c2ccc3c(c2)CCO3)[nH]1 | n | n | n | n | n | n | x | x
Cc1cccc(Cl)c1OCCCn1ccnc1 | n | n | n | n | n | n | x | x
COc1ccc(OC)c(-n2nnnc2SCC(=O)Nc2ccc(C(=O)N3CCCCC3)cc2)c1 | n | n | n | n | n | n | x | x
O=C(COc1ccc([N+](=O)[O-])cc1)Nc1nc(-c2ccccn2)cs1 | n | x | x | u | 75.8 | n | 81.1 | n
SMILES | 697 NFkB inh | VIM-2 inhibitor | IMP-1 inh | aSyn UTR inh | Mdm2 MdmX PPI | Jurkat NFkB inh | Mdm2-MdmX conf | Full FLuc ctr
Cc1nc([N+](=O)[O-])c(Br)n1CC(=O)c1ccccc1 | n | n | n | n | n | n | x | x
Cc1ccc(N=Cc2nc(/C=C/c3cccc([N+](=O)[O-])c3)oc2O)cc1 | n | n | n | n | 94 | n | n | x
CC(C)(C)NC(=O)CCN(/N=C/c1ccc([N+](=O)[O-])o1)C1=NS(=O)(=O)c2ccccc21 | x | n | n | x | x | x | x | x
CCN1C(=O)/C(=C/c2cccs2)SC1=Nc1ccc(OC)cc1 | n | n | n | n | n | n | x | x
COc1cc(OC)cc(C(=O)N2CC(=O)Nc3ccccc32)c1 | n | n | n | n | n | n | x | x
CCOc1ccc(C2Nc3ccc4ccccc4c3-c3c2c(=O)oc2ccccc32)cc1 (configuration not stated) | n | n | n | n | 68 | n | n | x
O=C(N/N=C\c1ccc(Cl)s1)C1COc2ccccc2O1 (configuration not stated) | n | n | n | n | n | n | x | x
O=C(c1ccccc1Cl)N1N=C(c2ccc(Br)cc2)CC1c1nc2ccccc2[nH]1 (configuration not stated) | n | n | n | n | 71.0 | n | 50.2 | 89.8
COc1ccc(NS(=O)(=O)c2ccc(OCC(=O)N3CCOCC3)cc2)cc1Cl | n | n | n | n | n | n | x | x
COc1ccc(N(C(=O)c2ccncc2)S(=O)(=O)c2cccc([N+](=O)[O-])c2)cc1 | n | n | n | n | n | n | x | x
CCOc1ccc(OCC(=O)c2c(O)c3ccccc3oc2=O)cc1 | n | n | n | n | n | n | x | x
CCN1CCN(Cc2ccc(NC(=O)c3cc(NC(=O)c4cncc(-c5ccc(C#N)cc5)c4)cc(OC)c3)cc2C(F)(F)F)CC1 | n | x | x | n | 100 | n | n | x
COC(=O)c1ccc(N2CCCCC2)c(NS(=O)(=O)c2ccc(C)cc2)c1 | n | n | n | n | 65 | n | 57 | 62
CCCCn1c(SCc2c(C)noc2C)nc2cc(S(N)(=O)=O)ccc21 | n | n | n | n | 75 | n | 60 | 62
C/C(=N\NC(=O)c1ccc(CN2CCc3ccccc3C2)cc1)c1ccccc1O | n | n | n | n | 55 | n | 65 | 85
CCOc1cccc2sc(N(CCCN(C)C)C(=O)c3ccc(C(=O)c4ccccc4)cc3)nc12 | n | n | n | n | 51 | n | n | x
c1cc(C2CCCCC2)ccc1Oc1nc(N2CCOCC2)nc(N2CCOCC2)n1 | n | n | n | n | 63 | n | n | x
CCC(=O)c1ccc(O)c(CC=C(C)C)c1 | n | n | n | n | 57 | n | 44 | 42
Cc1ccc(C2=NN(C(=O)CCl)C(c3cccs3)C2)o1 (configuration not stated) | n | n | n | n | 100 | n | 100 | 51
FC(F)(F)c1nc(-c2cccs2)ncc1-c1nnnn1-c1ccc(Cl)cc1 | n | n | n | n | 69 | n | n | x
CCOCCCNC(=O)CSCc1nc(-c2ccc(SC)cc2)oc1C | n | n | n | n | n | n | x | x
O=C(CCCOc1ccc(Cl)cc1Cl)N/N=C/c1ccccc1O | n | n | n | n | 76 | n | 82 | n
Cc1ccc(C)c(OCC(O)CN2CCC(CN3C(=O)c4cccc5cccc(c45)C3=O)CC2)c1 (configuration not stated) | n | n | n | n | 59.6 | n | n | x
